From ChEMBL document CHEMBL1140779, “Trisubstituted 1,2,4-triazoles as ligands for the ghrelin receptor: on the significance of the orientation and substitution at position 3” (Bioorg Med Chem Lett, 2008)

These compounds were tested against T1, Growth hormone secretagogue receptor type 1 (Homo sapiens, UniProt Q92847) (assay: Displacement of [125I]His9-ghrelin from human GHSR1a receptor expressed in LLC PK1 cells).
Format: cell-based

T1 sequence (Q92847 whole entry): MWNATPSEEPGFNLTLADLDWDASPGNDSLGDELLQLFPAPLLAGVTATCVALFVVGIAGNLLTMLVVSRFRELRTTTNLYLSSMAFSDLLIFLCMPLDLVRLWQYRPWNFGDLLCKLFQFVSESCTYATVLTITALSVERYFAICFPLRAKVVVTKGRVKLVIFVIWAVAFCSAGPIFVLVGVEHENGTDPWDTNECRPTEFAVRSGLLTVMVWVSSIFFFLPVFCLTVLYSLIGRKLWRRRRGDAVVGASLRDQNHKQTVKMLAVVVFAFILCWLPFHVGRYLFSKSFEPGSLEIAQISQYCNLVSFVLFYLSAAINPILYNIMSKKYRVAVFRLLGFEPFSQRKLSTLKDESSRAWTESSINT

Structure (SMILES)	IC50
COc1ccc(Cn2c(Cc3ccccc3)nnc2[C@@H](Cc2ccccc2)NC(=O)C(C)(C)N)cc1	> 1000 nM
COc1ccc(Cn2c(CCc3ccccc3)nnc2[C@H](Cc2c[nH]c3ccccc23)NC(=O)C(C)(C)N)cc1	> 1000 nM
COc1ccc(Cn2c(Cc3ccccc3)nnc2[C@H](Cc2c[nH]c3ccccc23)NC(=O)C(C)(C)N)cc1	> 1000 nM
COc1ccc(Cn2c(CCCc3ccccc3)nnc2[C@H](Cc2c[nH]c3ccccc23)NC(=O)C(C)(C)N)cc1	> 1000 nM
COc1ccc(Cn2c(CCc3c[nH]c4ccccc34)nnc2[C@H](Cc2c[nH]c3ccccc23)NC(=O)C2CCNCC2)cc1	7 nM
COc1ccc(Cn2c(Cc3ccccc3)nnc2[C@H](Cc2c[nH]c3ccccc23)NC(=O)C(C)(C)N)c(OC)c1	> 1000 nM
COc1ccc(Cn2c(CCc3c[nH]c4ccccc34)nnc2[C@H](Cc2c[nH]c3ccccc23)NC(=O)C2CCOCC2)cc1	1300 nM
COc1ccc(Cn2c(CCc3c[nH]c4ccccc34)nnc2[C@@H](COCc2ccccc2)NC(=O)C(C)(C)N)cc1	800 nM
COc1ccc(Cn2c(CCc3c[nH]c4ccccc34)nnc2[C@H](Cc2c[nH]c3ccccc23)NC(=O)C(C)(C)N)cc1	140 nM
COc1ccc(Cn2c(CCc3ccccc3)nnc2[C@H](Cc2c[nH]c3ccccc23)NC(=O)C(C)(C)N)c(OC)c1	450 nM
COc1ccc(Cn2c(CCc3c[nH]c4ccccc34)nnc2[C@@H](Cc2c[nH]c3ccccc23)NC(=O)C2CCOCC2)cc1	45 nM
COc1ccc(Cn2c(CCc3c[nH]c4ccccc34)nnc2[C@@H](Cc2ccccc2)NC(=O)C(C)(C)N)cc1	200 nM
COc1ccc(Cn2c(CCc3c[nH]c4ccccc34)nnc2[C@@H](Cc2c[nH]c3ccccc23)NC(=O)c2ccccn2)cc1	8 nM
COc1ccc(Cn2c(CCc3c[nH]c4ccccc34)nnc2[C@H](Cc2c[nH]c3ccccc23)NC(=O)[C@@H]2CCCN2)cc1	650 nM
COc1ccc(Cn2c(CCc3c[nH]c4ccccc34)nnc2[C@@H](CC(=O)OCc2ccccc2)NC(=O)C(C)(C)N)cc1	450 nM

What follows are compounds tested against T1, Growth hormone secretagogue receptor type 1 (assay: Agonist activity at human GHSR1a receptor expressed in CHO cells assessed as intracellular calcium mobilization).
Format: functional, cell-based

Structure (SMILES)	EC50
COc1ccc(Cn2c(CCc3c[nH]c4ccccc34)nnc2[C@H](Cc2c[nH]c3ccccc23)NC(=O)C2CCNCC2)cc1	32 nM
COc1ccc(Cn2c(CCc3c[nH]c4ccccc34)nnc2[C@H](Cc2c[nH]c3ccccc23)NC(=O)C2CCOCC2)cc1	24 nM
COc1ccc(Cn2c(CCc3c[nH]c4ccccc34)nnc2[C@@H](Cc2c[nH]c3ccccc23)NC(=O)C2CCOCC2)cc1	24 nM

These compounds were tested against T1, Growth hormone secretagogue receptor type 1 (assay: Agonist activity at human GHSR1a receptor expressed in CHO cells assessed as intracellular calcium mobilization at 10 uM relative to ghrelin).
Format: functional, cell-based
Procedure, shortened: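 Transiently electroporated hGHS-R1a CHO cells loaded with Fluo-4AM; compound at 10 µM, triplicate, at least 2 independent experiments; fluorescence rise (485/525 nm, 60 s read) compared with buffer-only basal; maximal output taken as that of 0.1 µM ghrelin.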

Structure (SMILES)	Activity
COc1ccc(Cn2c(CCc3c[nH]c4ccccc34)nnc2[C@@H](Cc2c[nH]c3ccccc23)NC(=O)C(C)(C)N)c(OC)c1	0%
COc1ccc(Cn2c(Cc3ccccc3)nnc2[C@@H](Cc2ccccc2)NC(=O)C(C)(C)N)cc1	6%
COc1ccc(Cn2c(CCc3c[nH]c4ccccc34)nnc2[C@H](Cc2c[nH]c3ccccc23)NC(=O)C(C)(C)N)c(OC)c1	4%
COc1ccc(Cn2c(CCc3ccccc3)nnc2[C@H](Cc2c[nH]c3ccccc23)NC(=O)C(C)(C)N)cc1	0%
COc1ccc(Cn2c(Cc3ccccc3)nnc2[C@H](Cc2c[nH]c3ccccc23)NC(=O)C(C)(C)N)cc1	5%
COc1ccc(Cn2c(CCCc3ccccc3)nnc2[C@H](Cc2c[nH]c3ccccc23)NC(=O)C(C)(C)N)cc1	17%
COc1ccc(Cn2c(CCc3c[nH]c4ccccc34)nnc2[C@H](Cc2c[nH]c3ccccc23)NC(=O)C2CCNCC2)cc1	100%
COc1ccc(Cn2c(Cc3ccccc3)nnc2[C@H](Cc2c[nH]c3ccccc23)NC(=O)C(C)(C)N)c(OC)c1	11%
COc1ccc(Cn2c(CCCc3ccccc3)nnc2[C@@H](Cc2c[nH]c3ccccc23)NC(=O)C(C)(C)N)cc1	0%
COc1ccc(Cn2c(CCc3c[nH]c4ccccc34)nnc2[C@H](Cc2c[nH]c3ccccc23)NC(=O)C2CCOCC2)cc1	0%
COc1ccc(Cn2c(Cc3ccccc3)nnc2[C@@H](Cc2c[nH]c3ccccc23)NC(=O)C(C)(C)N)c(OC)c1	0%
COc1ccc(Cn2c(CCc3c[nH]c4ccccc34)nnc2[C@@H](COCc2ccccc2)NC(=O)C(C)(C)N)cc1	0%
COc1ccc(Cn2c(CCc3c[nH]c4ccccc34)nnc2[C@H](Cc2c[nH]c3ccccc23)NC(=O)C(C)(C)N)cc1	31%
COc1ccc(Cn2c(CCc3ccccc3)nnc2[C@H](Cc2c[nH]c3ccccc23)NC(=O)C(C)(C)N)c(OC)c1	4%
COc1ccc(Cn2c(CCc3ccccc3)nnc2[C@@H](Cc2c[nH]c3ccccc23)NC(=O)C(C)(C)N)cc1	2%
COc1ccc(Cn2c(CCc3ccccc3)nnc2[C@@H](Cc2c[nH]c3ccccc23)NC(=O)C(C)(C)N)c(OC)c1	0%
COc1ccc(Cn2c(CCc3c[nH]c4ccccc34)nnc2[C@@H](Cc2c[nH]c3ccccc23)NC(=O)C2CCOCC2)cc1	2%
COc1ccc(Cn2c(CCc3c[nH]c4ccccc34)nnc2[C@@H](Cc2ccccc2)NC(=O)C(C)(C)N)cc1	6%
COc1ccc(Cn2c(CCc3c[nH]c4ccccc34)nnc2[C@@H](Cc2c[nH]c3ccccc23)NC(=O)c2ccccn2)cc1	0%
COc1ccc(Cn2c(CCc3c[nH]c4ccccc34)nnc2[C@H](Cc2c[nH]c3ccccc23)NC(=O)[C@@H]2CCCN2)cc1	0%
COc1ccc(Cn2c(CCc3c[nH]c4ccccc34)nnc2[C@@H](CC(=O)OCc2ccccc2)NC(=O)C(C)(C)N)cc1	5%
COc1ccc(Cn2c(Cc3ccccc3)nnc2[C@@H](Cc2c[nH]c3ccccc23)NC(=O)C(C)(C)N)cc1	9%

These compounds were tested against T1, Growth hormone secretagogue receptor type 1 (assay: Antagonist activity at human GHSR1a receptor expressed in CHO cells assessed as intracellular calcium mobilization).

Structure (SMILES)	Kb
COc1ccc(Cn2c(CCc3c[nH]c4ccccc34)nnc2[C@@H](Cc2c[nH]c3ccccc23)NC(=O)[C@@H]2CCCN2)cc1	6 nM
COc1ccc(Cn2c(CCc3c[nH]c4ccccc34)nnc2[C@H](Cc2c[nH]c3ccccc23)NC(=O)[C@@H]2CCCN2)cc1	440 nM

The compounds below were run against T1, Growth hormone secretagogue receptor type 1 (assay: Antagonist activity at human GHSR1a receptor expressed in CHO cells assessed as reduction of ghrelin-induced intracellular calcium mobilization).
Format: functional, cell-based

Structure (SMILES)	IC50	Kb
COc1ccc(Cn2c(CCc3c[nH]c4ccccc34)nnc2[C@@H](Cc2c[nH]c3ccccc23)NC(=O)C(C)(C)N)c(OC)c1	620 nM	–
COc1ccc(Cn2c(CCc3c[nH]c4ccccc34)nnc2[C@H](Cc2c[nH]c3ccccc23)NC(=O)C(C)(C)N)c(OC)c1	3200 nM	69 nM
COc1ccc(Cn2c(CCCc3ccccc3)nnc2[C@@H](Cc2c[nH]c3ccccc23)NC(=O)C(C)(C)N)cc1	600 nM	–
COc1ccc(Cn2c(CCc3c[nH]c4ccccc34)nnc2[C@@H](Cc2c[nH]c3ccccc23)NC(=O)C(C)(C)N)cc1	190 nM	–
COc1ccc(Cn2c(CCc3ccccc3)nnc2[C@@H](Cc2c[nH]c3ccccc23)NC(=O)C(C)(C)N)cc1	275 nM	–
COc1ccc(Cn2c(CCc3ccccc3)nnc2[C@@H](Cc2c[nH]c3ccccc23)NC(=O)C(C)(C)N)c(OC)c1	800 nM	–
COc1ccc(Cn2c(Cc3ccccc3)nnc2[C@@H](Cc2c[nH]c3ccccc23)NC(=O)C(C)(C)N)cc1	870 nM	19 nM
